Test results as given in ChEMBL document CHEMBL4425095, “Novel Cephalosporins Selectively Active on Nonreplicating Mycobacterium tuberculosis” (J Med Chem, 2016).
Converted amounts (≈) assume the structure as drawn. The source made the active and inactive calls. No cut-off for these calls is given here.

Columns and labels:
[1] = Cytotoxicity against human HepG2 cells assessed as reduction in cell viability after 2 days by Celltiter-Glo reagent based assay; conditions: read-out: LD50
Procedure, shortened: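 HepG2 cells in DMEM with 10% FBS, pyruvate, glutamine and nonessential amino acids. Seeded at 3000 cells/well and exposed 2 days to compound or vehicle (≤1% DMSO final). Reported as LD50.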

[2] = tested on: Mycobacterium tuberculosis; assay: Bactericidal activity against wild-type non-replicating Mycobacterium tuberculosis H37Rv multi-stress model at 0.1 to 100 ug/ml incubated for 7 days measured at OD580 = 0.01 by charcoal agar resazurin assay; type: functional, organism-based
[3] = tested on: Mycobacterium tuberculosis; assay: Bactericidal activity against wild-type replicating Mycobacterium tuberculosis H37Rv assessed as reduction in CFU in presence of beta-lactamase inhibitor clavulanate; type: functional, organism-based
[4] = Stability in pH 7.4 phosphate buffer solution assessed as parent compound remaining at 5 to 50 ug/ml at 37 degC measured every 12 hrs up to 144 hrs by LC-MS analysis; type: physicochemical
Procedure, shortened: (§1)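 Compound at 50 μg/mL in cell-free PBS pH 7.4, or nonreplicating medium pH 5.0 (BSA, tyloxapol, lysine, pantothenate omitted) with or without 0.5 mM NaNO2. Poorly soluble compounds at 5 μg/mL in 50:50 acetonitrile mixtures, pH readjusted to 5.0.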

[5] = Stability in pH 5 non-replicating medium containing 0.5 mM NaNO2 assessed as parent compound remaining at 5 to 50 ug/ml at 37 degC measured every 12 hrs up to 144 hrs by LC-MS analysis; type: physicochemical; conditions: buffer; procedure, shortened: as §1
[6] = Stability in pH 5 non-replicating medium assessed as parent compound remaining at 5 to 50 ug/ml at 37 degC measured every 12 hrs up to 144 hrs by LC-MS analysis; type: physicochemical; conditions: buffer; procedure, shortened: as §1
[7] = tested on: Mycobacterium tuberculosis; assay: Bactericidal activity against wild-type non-replicating Mycobacterium tuberculosis H37Rv multi-stress model incubated for 7 days measured at OD580 = 0.01 by charcoal agar resazurin assay; type: functional, organism-based
Procedure, shortened: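 Nonreplicating wild-type H37Rv at OD580 0.1 or 0.01 treated 7 days with or without 0.5 mM NaNO2. 10 μL spotted onto 7H11-OADC-charcoal agar and incubated 7–10 days at 37 °C. Developed with Alamar blue:Tween80 1:1 for 1 h; fluorescence read at ex 530/em 590. Complete loss of fluorescence taken as ≥2–3 log10 CFU reduction.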

Row | Compound | CC50 at 48 h [1] | also measured
1 | CC1=C(c2nc(C)no2)N2C(=O)[C@@H](NC(=O)Cc3ccccc3)[C@H]2SC1 | > 100 µg/mL | 
2 | CC1=C(c2nc(C)no2)N2C(=O)[C@@H](NC(=O)Cc3ccc(C)cc3)[C@H]2SC1 | > 100 µg/mL | 
3 | CCCc1noc(C2=C(C)CS[C@@H]3[C@H](NC(=O)Cc4ccccc4)C(=O)N23)n1 | > 100 µg/mL | 
4 | CCOC(=O)C1=C(C)CS[C@@H]2[C@H](NC(=O)COc3ccc(Cl)cc3)C(=O)N12 | 41 µg/mL (≈ 99.8 µM) | 
5 | CC1=C(c2nc(C)no2)N2C(=O)[C@@H](NC(=O)OCC(Cl)(Cl)Cl)[C@H]2SC1 | > 100 µg/mL | Activity [2]: Active
6 | CCOC(=O)C1=C(C)CS[C@@H]2[C@H](NC(=O)CCc3ccccc3)C(=O)N12 | > 100 µg/mL | 
7 | CCCc1noc(C2=C(C)CS[C@@H]3[C@H](NC(=O)CCc4ccc(F)cc4)C(=O)N23)n1 | > 100 µg/mL | 
8 | CCCCOC(=O)C1=C(C)CS[C@@H]2[C@H](NC(=O)CCc3ccc(Cl)cc3)C(=O)N12 | > 100 µg/mL | 
9 | CC(=O)OCC1=C(C(=O)O)N2C(=O)[C@@H](NC(=O)Cc3cccs3)[C@H]2SC1 [CEPHALOTHIN] | > 100 µg/mL | 
10 | CCOC(=O)C1=C(C)CS[C@@H]2[C@H](NC(=O)COc3ccc(OC)cc3)C(=O)N12 | > 100 µg/mL | 
11 | CCCCOc1ccc(CCC(=O)N[C@@H]2C(=O)N3C(c4nc(C)no4)=C(C)CS[C@H]23)cc1 | 74.4 µg/mL (≈ 163 µM) | 
12 | CC1=C(c2nc(C)no2)N2C(=O)[C@@H](NC(=O)OC(C)(C)C)[C@H]2SC1 | > 100 µg/mL | 
13 | CC1=C(C(=O)O)N2C(=O)[C@@H](NC(=O)Cc3ccc(Cl)cc3)[C@H]2SC1 | > 100 µg/mL | 
14 | CCCCOC(=O)C1=C(C)CS[C@@H]2[C@H](NC(=O)CCc3ccc(OC)cc3)C(=O)N12 | > 100 µg/mL | 
15 | CCCN[C@@H]1C(=O)N2C(C(=O)OCCC)=C(C)CS[C@H]12 | > 100 µg/mL | Activity [3]: inactive; Stability [4]: 100%; Stability [5]: 40%; Stability [6]: 100%
16 | COc1ccc(CCC(=O)N[C@@H]2C(=O)N3C(c4nc(C)no4)=C(C)CS[C@H]23)cc1 | > 100 µg/mL | 
17 | CCCCOC(=O)C1=C(C)CS[C@@H]2[C@H](NC(=O)COc3ccc(OC)cc3)C(=O)N12 | > 100 µg/mL | 

Row | Compound | CC50 at 48 h [1] | also measured
18 | CC1=C(c2nc(C)no2)N2C(=O)[C@@H](NC(=O)OCC(C)(C)C)[C@H]2SC1 | > 100 µg/mL | 
19 | COC(=O)C1=C(C)CS[C@@H]2[C@H](NC(=O)[C@@H](c3ccccc3)N(C)C)C(=O)N12 | > 100 µg/mL | 
20 | CC1=C(C(=O)O)N2C(=O)[C@@H](NC(=O)[C@H](N)c3ccccc3)[C@H]2SC1 [CEPHALEXIN ANHYDROUS] |  | Activity [7]: inactive
21 | CCCCOC(=O)C1C(C)=CS[C@@H]2[C@H](NC(=O)COc3ccccc3)C(=O)N12 (some centres undefined) | 61.8 µg/mL (≈ 153 µM) | 
22 | C=CC1=C(C(=O)O)N2C(=O)[C@@H](NC(=O)/C(=N\O)c3csc(N)n3)[C@H]2SC1 | > 100 µg/mL | 
23 | CCCCOC(=O)C1=C(C)CS[C@@H]2[C@H](NC(=O)CCc3ccccc3)C(=O)N12 | > 100 µg/mL | Activity [2]: Active
24 | COc1ccc(CCC(=O)N[C@@H]2C(=O)N3C(C(=O)OCc4ccccc4)=C(C)CS[C@H]23)cc1 | > 100 µg/mL | 
25 | CC1=C(c2nc(C)no2)N2C(=O)[C@@H](NC(=O)[C@H](N)c3ccccc3)[C@H]2SC1 | > 100 µg/mL | 
26 | CC1=C(C(=O)O)N2C(=O)[C@@H](NC(=O)c3ccc(Cl)cc3)[C@H]2SC1 | > 100 µg/mL | 
27 | CCCc1noc(C2=C(C)CS[C@@H]3[C@H](NC(=O)CCc4ccc(C)cc4)C(=O)N23)n1 | > 100 µg/mL | 
28 | C#CCNC(=O)C1=C(C)CS[C@@H]2[C@H](NC(=O)COc3ccccc3)C(=O)N12 | > 100 µg/mL | 
29 | CC1=C(C(=O)O)N2C(=O)[C@@H](NC(=O)CCc3ccc(Br)cc3)[C@H]2SC1 | > 100 µg/mL | 
30 | C#CCOC(=O)C1=C(C)CS[C@@H]2[C@H](NC(=O)CCc3ccccc3)C(=O)N12 | > 100 µg/mL | 
31 | COC(=O)C1=C(C)CS[C@@H]2[C@H](NC(=O)COc3ccc(OC)cc3)C(=O)N12 | > 100 µg/mL | 
32 | CCSC(=O)N[C@@H]1C(=O)N2C(c3nc(C)no3)=C(C)CS[C@H]12 | > 100 µg/mL | 
33 | COc1ccc(OCC(=O)N[C@@H]2C(=O)N3C(C(=O)OCc4ccccc4)=C(C)CS[C@H]23)cc1 | > 100 µg/mL | 
